Screening data deposited in PubChem BioAssay by several laboratories.
Arrestin-AP2 inh – inhibitors of beta-arrestin/AP2 binding, primary screen, biochemical, GPCR trafficking, flow cytometry | FITC-arrestin peptide / GST-AP2 beads; AP2 beta2 appendage carries R879A mutation | 340,000 tested, 0.31% active | inhibition, % at 10 µM;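 active = inhibition above a set limit, near 3 SD of compounds lacking own fluorescence, cut at about 54% in these data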;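 note: plate controls were DMSO wells for no effect and 5 µM unlabelled arrestin peptide for full effect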
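System: GST-AP2 R879A glutathione beads; medium: PBS, Tween 20 0.05%, BSA 0.1%; reagent: fluorescein-tagged arrestin peptide at 50 nM final; schedule: pre-incubation 12 min, peptide binding 1 h, room temperature; detection: flow cytometry, FL1 (488/535 nm); read-out: inhibition as reduced fluorescein signal on beads, percent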
CendR NRP1 mod – modulators of CendR peptide binding to NRP-1, primary screen, biochemical, fluorescence polarization, uHTS. Neuropilin-1 (Homo sapiens), O14786. FAM-RPARPAR peptide binding to NRP-1. inhibition, % at 25 µM. 360,000 tested, 0.85% active. AID 602438, 2012;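 active = inhibition or corrected inhibition above about 18%, plus a signal ratio from 0.5 to 1.5, limit read from the data, passing the limit was not always enough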
CaV13 FRET inh – Disruptors of the CACNA1D IQ motif to Ca2+-dependent inactivation inhibitor domain association, primary screening, Förster resonance energy transfer in intact living … | HEK cells, CFP/YFP FRET ICDI-IQ, plate reader, 10 min; percent FRET-ratio fall versus neutral wells | inhibition, % at 12.3 µM | 340,000 tested, 0.098% active;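 active = mean replicate inhibition of at least 30% and at least 1% of replicates passing that level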;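 note: 0% = median of the neutral control wells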
FAS TE block – FAS thioesterase domain inhibitors, primary screen, biochemical, fluorescence intensity, uHTS | recombinant FAS-TE, OMFH fluorogenic substrate, fluorescence endpoint | inhibition, % at 15 µM | 360,000 tested, 0.67% active | AID 602261, 2012;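 active = compounds whose normalised, plate-corrected inhibition of enzyme fluorescence in the single-dose primary screen is 50% or more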;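 note: 0% = DMSO with enzyme and 100% = substrate without enzyme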
ADAM17 inh – ADAM17 inhibitors, primary screen, biochemical, QFRET; Disintegrin and metalloproteinase domain-containing protein 17 (Homo sapiens), P78536; 370,000 tested, 0.83% active; inhibition, % at 6.95 µM; recombinant ADAM17, EDANS/DABCYL FRET peptide cleavage; AID 720648, 2013;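 active = inhibition above the mean of compounds lying between control limits plus 3 SD, set per campaign, cut at about 8.5% in these data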;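 note: 0% = DMSO-only wells as the low control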
ADAM10 inh – human ADAM10 inhibitors, primary screen, biochemical, QFRET, HTS; AID 720582, 2013; inhibition, % at 7 µM; Disintegrin and metalloproteinase domain-containing protein 10 (Homo sapiens), O14672; 370,000 tested, 0.62% active; recombinant ADAM10, EDANS/DABCYL FRET peptide cleavage, 3 h;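 active = inhibition above a per-campaign cutoff equal to the mean of compounds falling between control-based bounds plus 3 SD, cut at about 20% in these data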;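 note: 0% = DMSO wells while the 100% control is not disclosed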
Starred values were filed as active, the others as inactive; . = no result shown. The list is not random: actives were taken first. Their share in the collection is about 2.9%.

SMILES	Arrestin-AP2 inh	CendR NRP1 mod	CaV13 FRET inh	FAS TE block	ADAM17 inh	ADAM10 inh
CC(Oc1ccc2c3c(c(=O)oc2c1)CCC3)C(=O)NC1CCN(Cc2ccccc2)CC1 (stereo not given)	-6.8	18.0*	-8.3	3.4	-23.4	-89.9
COc1ccc(N2CCN(C(=O)Cc3csc(NC(=O)Nc4ccccc4OC)n3)CC2)cc1	-3.1	0.9	-6.6	13.5	5.3	11.9
O=C(NCCCn1ccnc1)c1nn2c(C(F)(F)F)cc(-c3ccc(Br)cc3)nc2c1Cl	9.0	29.7*	-4.1	-12.0	-1.9	-6.1
CC(C)CNC(=O)C1C(=O)Nc2ccccc2C(=O)N1C1CCCCC1 (stereo not given)	.	-1.2	-9.3	.	-8.6	-20.4
COc1ccc2nc(NC(=O)CN3CCN(C)CC3)sc2c1	-5.6	-1.4	.	-4.9	-0.8	-3.8
CC1(C(=O)Nc2ccc(F)c(Cl)c2)Cc2c(-c3ccc(C(N)=O)cc3)ccnc2O1 (stereo not given)	.	-9.2	-5.8	10.1	-1.9	-0.7
NC1=C(Cl)C(=O)c2ccccc2C1=O	6.5	26.9*	-6.7	1.4	0.2	-11.9
O=C1CCC[C@@H]2[C@@H](Cc3ccccc3)[C@H](N3CCN(c4ccccc4)CC3)C[C@@H]3CCN1[C@@H]32	-4.1	0.0	-2.4	35.8	6.3	11.3
O=C(C1=C[C@H](c2csc3ccccc23)C[C@H](OCCCCO)O1)N1CCN(Cc2ccccc2)CC1	13.6	26.7*	-7.1	24.8	-1.0	-18.8
Cc1ccc(NC(=O)[C@@H]2CCCN2S(=O)(=O)c2cccc3cccnc23)c(C)c1	.	.	.	.	-0.1	0.8
O=C(CSc1ccc(-c2ccc(F)cc2)nn1)NC1CCCCC1	21.5	18.6*	-7.3	4.0	-3.8	-1.1
COc1ccc(S(=O)(=O)N2CCN(C(=O)c3ccccc3Cc3ccccc3)CC2)cc1OC	.	-3.7	-4.5	2.1	5.7	3.4
C[n+]1cccc2c(Br)ccc([O-])c21	5.5	25.8*	-5.0	-6.5	2.4	-3.1
CCOc1ccccc1CNS(=O)(=O)c1cc(-c2cc(C)no2)ccc1OC	-21.1	7.6	-3.7	7.0	2.2	14.1
Cn1c(Cn2c(=O)sc3ccccc32)nnc1SCC(=O)N1CCN(c2ccccc2)CC1	-3.1	27.0*	-2.6	1.9	-1.3	-1.7
COc1cc(Cl)c(C)cc1NC(=O)CN1C(=O)C2CC=CCC2C1=O (stereo not given)	-2.1	-4.3	-2.5	3.3	-3.6	-4.2
C=CCn1c(SCC(=O)O)nc2sc(CC)cc2c1=O	-21.0	26.4*	-2.3	-2.4	-2.1	2.2
Cn1c(=O)c(=O)n(C)c2cc(S(=O)(=O)N3CCOCC3)ccc21	0.3	-3.1	-5.6	-5.7	-2.8	-25.6
CCOC(=O)Cn1c(=NC(=O)c2ccc([N+](=O)[O-])s2)sc2ccccc21	5.7	56.3*	-21.5	-12.8	2.8	1.0
O=C(O)CCNc1ccc2c(c1)OCCO2	13.0	46.5*	-7.4	-8.4	-7.3	-24.7
CCN1/C(=C\c2ccc3cc(C)ccc3[n+]2CC)Sc2cc(C)c(C)cc21	-39.7	-226.2	-4.7	-34.5	-0.4	-11.6
CCCCOCCCNC(=S)Nc1ccc(S(=O)(=O)N2CCOCC2)cc1	-0.2	-5.3	-0.8	2.9	1.8	11.1
CCNS(=O)(=O)c1ccc(CCC(N)=O)cc1	-7.2	4.9	-4.6	-7.8	-0.7	-0.8
